# From ChEMBL document CHEMBL3112586, “Synthesis of neolignans as microtubule stabilisers” (Bioorg Med Chem, 2014)
# Calls of active or inactive are those of the source. No cut-off for these calls is given here.
# Assays:
# Tubulin (Homo sapiens) = Tubulin (Homo sapiens) (UniProt P68371+Q9H4B7+P0DPH7+P68366+Q13509+Q71U36+P04350+Q3ZCM7+P07437+P68363+Q9BQE3+Q6PEY2+Q13885+Q9BVA1+Q9BUF5); assay: Induction of tubulin polymerization (unknown origin) at 10 to 40 uM measured every min for 1 hr in presence of PDT; format: protein-complex assay
# Outline: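 Tubulin 3 mg/mL in 80 mM PIPES pH 6.9, 2 mM MgCl2, 0.5 mM EGTA, 1 mM GTP, 15% glycerol at 37 °C with test compounds at varied concentrations; turbidity at 340 nm read every min for 1 h; podophyllotoxin inhibitor and paclitaxel stabiliser references, DMSO negative control.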
# MDA-MB-231 [1] = assay: Cell cycle arrest in human MDA-MB-231 cells at 5 to 30 uM after 24 hrs by propidium iodide staining-based FACS analysis; format: functional
# Outline: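 MDA-MB-231 grown in DMEM with 10% FBS at 37 °C, 5% CO2; 24 h treatment, then cold-PBS wash, 2 × 10⁶ cells/ml, absolute-ethanol fixation, RNase A, propidium iodide 50 µg/mL for 30 min at room temperature; flow cytometric DNA content, sub-diploid fraction scored.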
# MCF7 [2] = assay: Cell cycle arrest in human MCF7 cells assessed as accumulation at G1 phase at 5 to 30 uM after 24 hrs by propidium iodide staining-based FACS analysis; format: functional
# Outline: (§1)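 MCF-7 in DMEM, 10% FBS, 37 °C, 5% CO2; treated 24 h, harvested, washed cold PBS, resuspended 2 × 10⁶ cells/ml, fixed absolute ethanol, RNase A treated, propidium iodide (50 µg/mL) 30 min room temperature; DNA content by flow cytometry; phase distribution versus untreated control.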
# MCF7 [3] = assay: Cell cycle arrest in human MCF7 cells assessed as decrease in S phase at 5 to 30 uM after 24 hrs by propidium iodide staining-based FACS analysis relative to untreated control; format: functional; outline: as §1
# MCF7 [4] = assay: Cell cycle arrest in human MCF7 cells assessed as accumulation at G2 phase at 5 to 30 uM after 24 hrs by propidium iodide staining-based FACS analysis; format: functional; outline: as §1
# MDA-MB-231 [5] = assay: Cytotoxicity against human MDA-MB-231 cells after 48 to 72 hrs by MTT assay; format: functional, cell-based
# Outline: (§2)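 Cells in DMEM, 10% FBS, 37 °C, 5% CO2, plated and incubated 24 h; compounds diluted in phenol-red-free DMEM with 0.5% FBS, vehicle control; after exposure, MTT (5 mg/mL stock) added 3 h, formazan dissolved in DMSO, absorbance 570 nm; IC50 derived; podophyllotoxin and tamoxifen positive controls.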
# HEK293 = assay: Cytotoxicity against human HEK293 cells after 24 hrs by MTT assay; format: cell-based; conditions: HEK293, 24 h; outline: as §2
# MDA-MB-231 [6] = assay: Cytotoxicity against human MDA-MB-231 cells after 48 hrs by MTT assay; format: functional, cell-based; conditions: MDA-MB-231, 48 h; outline: as §2
# Mus musculus [7] = assay: Toxicity in Swiss albino mouse assessed as change in monocyte count at 5 to 1000 mg/kg, po relative to control; format: organism-based; set-up: dose 5-1000 mg/kg, route oral; conditions: in vivo
# Mus musculus [8] = assay: Toxicity in Swiss albino mouse assessed as change in neutrophil count at 5 to 1000 mg/kg, po relative to control; format: organism-based; set-up: dose 5-1000 mg/kg, route oral; conditions: in vivo
# MCF7 [9] = assay: Cell cycle arrest in human MCF7 cells assessed as accumulation at G2/M phase at 5 to 30 uM after 24 hrs by propidium iodide staining-based FACS analysis; format: functional; outline: as §1
# Mus musculus [10] = assay: Toxicity in Swiss albino mouse assessed as absolute kidney weight at 5 to 1000 mg/kg, po relative to control; format: organism-based; set-up: dose 5-1000 mg/kg, route oral; conditions: in vivo
# Mus musculus [11] = assay: Toxicity in Swiss albino mouse assessed as relative spleen weight at 5 to 1000 mg/kg, po relative to control; format: organism-based; set-up: dose 5-1000 mg/kg, route oral; conditions: in vivo
# Outline: (§3)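 One oral dose (5–1000 mg/kg; DMSO then 0.7% carboxymethyl cellulose vehicle; controls vehicle-only) was given to groups of 6 mice (3 male, 3 female). On day 7 the animals were sacrificed and necropsied for gross pathology. Absolute and relative weights of vital organs were recorded and compared with control.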
# Mus musculus [12] = assay: Toxicity in Swiss albino mouse assessed as relative liver weight at 5 to 1000 mg/kg, po relative to control; format: organism-based; set-up: dose 5-1000 mg/kg, route oral; conditions: in vivo; outline: as §3
# Mus musculus [13] = assay: Toxicity in Swiss albino mouse assessed as change in cholesterol level at 300 mg/kg, po (reference value: 81.64 +/- 4.26 mg/dL); format: organism-based; set-up: dose 300 mg/kg, route oral; conditions: in vivo
# Mus musculus [14] = assay: Toxicity in Swiss albino mouse assessed as change in cholesterol level at 5 mg/kg, po (reference value: 81.64 +/- 4.26 mg/dL); format: organism-based; set-up: dose 5 mg/kg, route oral; conditions: in vivo
# Mus musculus [15] = assay: Toxicity in Swiss albino mouse assessed as change in serum protein level at 300 mg/kg, po (reference value: 1.11 +/- 0.14 mg/ml); format: organism-based; set-up: dose 300 mg/kg, route oral; conditions: in vivo
# Mus musculus [16] = assay: Toxicity in Swiss albino mouse assessed as change in serum protein level at 5 mg/kg, po (reference value: 1.11 +/- 0.14 mg/ml); format: organism-based; set-up: dose 5 mg/kg, route oral; conditions: in vivo
# Mus musculus [17] = assay: Toxicity in Swiss albino mouse assessed as change in triglyceride level at 1000 mg/kg, po (reference value: 121.45 +/- 24.02 mg/dL); format: organism-based; set-up: dose 1000 mg/kg, route oral; conditions: in vivo
# Mus musculus [18] = assay: Toxicity in Swiss albino mouse assessed as change in triglyceride level at 50 mg/kg, po (reference value: 121.45 +/- 24.02 mg/dL); format: organism-based; set-up: dose 50 mg/kg, route oral; conditions: in vivo
# Mus musculus [19] = assay: Toxicity in Swiss albino mouse assessed as change in creatinine level at 50 mg/kg, po (reference value: 0.63 +/- 0.18 mg/dL); format: organism-based; set-up: dose 50 mg/kg, route oral; conditions: in vivo
# Mus musculus [20] = assay: Toxicity in Swiss albino mouse assessed as change in albumin level at 300 mg/kg, po (reference value: 3.35 +/- 0.51 g/dL); format: organism-based; set-up: dose 300 mg/kg, route oral; conditions: in vivo
# Mus musculus [21] = assay: Toxicity in Swiss albino mouse assessed as change in albumin level at 5 mg/kg, po (reference value: 3.35 +/- 0.51 g/dL); format: organism-based; set-up: dose 5 mg/kg, route oral; conditions: in vivo
# Mus musculus [22] = assay: Toxicity in Swiss albino mouse assessed as change in ALKP level at 300 mg/kg, po (reference value: 218.67 +/- 12.43 U/L); format: organism-based; set-up: dose 300 mg/kg, route oral; conditions: in vivo
# Mus musculus [23] = assay: Toxicity in Swiss albino mouse assessed as change in ALKP level at 50 mg/kg, po (reference value: 218.67 +/- 12.43 U/L); format: organism-based; set-up: dose 50 mg/kg, route oral; conditions: in vivo
# Mus musculus [24] = assay: Toxicity in Swiss albino mouse assessed as change in ALKP level at 5 mg/kg, po (reference value: 218.67 +/- 12.43 U/L); format: organism-based; set-up: dose 5 mg/kg, route oral; conditions: in vivo
# Mus musculus [25] = assay: Toxicity in Swiss albino mouse assessed as change in WBC count at 1000 mg/kg, po (reference value: 14.2 +/- 7.49 X 10^3/mm'3); format: organism-based; set-up: dose 1000 mg/kg, route oral; conditions: in vivo
# Mus musculus [26] = assay: Toxicity in Swiss albino mouse assessed as change in WBC count at 50 mg/kg, po (reference value: 14.2 +/- 7.49 X 10^3/mm'3); format: organism-based; set-up: dose 50 mg/kg, route oral; conditions: in vivo
# Mus musculus [27] = assay: Toxicity in Swiss albino mouse assessed as change in RBC count at 300 mg/kg, po (reference value: 5.43 +/- 0.27 million/mm'3); format: organism-based; set-up: dose 300 mg/kg, route oral; conditions: in vivo
# Mus musculus [28] = assay: Toxicity in Swiss albino mouse assessed as change in RBC count at 50 mg/kg, po (reference value: 5.43 +/- 0.27 million/mm'3); format: organism-based; set-up: dose 50 mg/kg, route oral; conditions: in vivo
# Mus musculus [29] = assay: Toxicity in Swiss albino mouse assessed as change in body weight at 50 mg/kg, po (reference value: 24.5 +/- 0.76 g); format: organism-based; set-up: dose 50 mg/kg, route oral; conditions: in vivo
smiles,measurement,setting,value
CCOC(=O)/C=C/c1ccc(O)c(/C(=C/c2ccc(O)cc2)C(=O)OCC)c1,Activity,Tubulin (Homo sapiens),inactive
same,Activity,MDA-MB-231 [1],inactive
same,Activity,MCF7 [2],inactive
same,Activity,MCF7 [3],Active
same,Activity,MCF7 [4],Active
same,Activity,MDA-MB-231 [5],Active
same,IC50,HEK293,12 µM
same,IC50,MDA-MB-231 [6],6.47 µM
same,Activity,Mus musculus [7],Non-toxic
same,Activity,Mus musculus [8],Non-toxic
same,Activity,MCF7 [9],Active
same,Activity,Mus musculus [10],Non-toxic
same,Activity,Mus musculus [11],Non-toxic
same,Activity,Mus musculus [12],Non-toxic
same,Activity,Mus musculus [13],77.65 mg/dL
same,Activity,Mus musculus [14],75.94 mg/dL
same,Activity,Mus musculus [15],0.92 mg/mL
same,Activity,Mus musculus [16],0.88 mg/mL
same,Activity,Mus musculus [17],156.83 mg/dL
same,Activity,Mus musculus [18],147.23 mg/dL
same,Activity,Mus musculus [19],1.45 mg/dL
same,Activity,Mus musculus [20],2.59 g/dL
same,Activity,Mus musculus [21],3.17 g/dL
same,Activity,Mus musculus [22],217.42 U/L
same,Activity,Mus musculus [23],234.14 U/L
same,Activity,Mus musculus [24],227.47 U/L
same,Activity,Mus musculus [25],15.94 ×10³ /mm3
same,Activity,Mus musculus [26],14.7 ×10³ /mm3
same,Activity,Mus musculus [27],5.11 million/mm3
same,Activity,Mus musculus [28],5.58 million/mm3
same,Activity,Mus musculus [29],24.83 g
